Consider one molecule from PMC3042207 (British Journal of Pharmacology, 2011).

Each structure is given as a SMILES string. Where “and” joins values, the source holds several entries; their conditions need not be identical. Equal entries are not always repeated.

A short description of data set [1]: Glucuronidation of 4-HPR by human liver microsomes. In kind it is in vitro ADME. The following applies: human, human liver microsomes, pH 7.5. In a few lines: (§1)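 Intestinal or liver microsomes at 1 mg·mL−1 are incubated with 0–2000 µM substrate (13 levels) for 3 h at 37°C. The buffer is 50 mM Tris-HCl, pH 7.5, with alamethicin 25 µg·mL−1, 8 mM MgCl2, 2 mM UDP-glucuronic acid and 0.25% methanol. Reactions are started with enzyme and stopped with ice-cold acetonitrile. The glucuronide is quantified by C18 HPLC, with identity confirmed by β-glucuronidase. Vmax is in peak area units·min−1; mean ± SD of three independent experiments.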

Data set [2] has as its system human liver microsomes (HLM). The data set can be described thus: Glucuronidation of 4-HPR by human liver microsomes. As to conditions: HLM, 1 mg·mL^−1; 4-HPR 0-2000 µM, 3 h. Type of data set: in vitro ADME. In short, it runs like this:
as §1

The target in a further data set is T1, UGT 1A6 (Homo sapiens, UniProt P19224).
T1 sequence (P19224 27-532): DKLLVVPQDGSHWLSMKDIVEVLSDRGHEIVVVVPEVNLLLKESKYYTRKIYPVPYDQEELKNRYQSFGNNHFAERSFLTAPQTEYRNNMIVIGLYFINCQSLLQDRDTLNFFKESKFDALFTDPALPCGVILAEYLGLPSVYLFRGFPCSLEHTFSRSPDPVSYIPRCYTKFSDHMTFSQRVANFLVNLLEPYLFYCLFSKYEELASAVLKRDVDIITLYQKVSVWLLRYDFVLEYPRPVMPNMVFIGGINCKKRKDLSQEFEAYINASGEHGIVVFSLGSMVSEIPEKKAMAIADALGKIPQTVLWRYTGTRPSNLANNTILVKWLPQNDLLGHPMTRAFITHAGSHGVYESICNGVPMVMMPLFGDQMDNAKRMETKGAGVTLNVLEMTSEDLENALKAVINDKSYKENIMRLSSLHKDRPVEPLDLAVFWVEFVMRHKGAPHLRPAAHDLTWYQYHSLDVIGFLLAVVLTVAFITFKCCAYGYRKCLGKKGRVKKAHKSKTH
The data set can be described thus: Glucuronidation of 4-HPR by UGT 1A6 supersomes. Type of data set: in vitro ADME. The following applies: UGT 1A6, 1 mg·mL^−1; 4-HPR 0-2000 µM, 3 h.

Data set [3] can be described thus: Glucuronidation of 4-HPR by human intestinal microsomes. Type of data set: in vitro ADME. As to conditions: human, human intestinal microsomes, pH 7.5. In a few lines:
as §1

For data set [4], the system named is human intestinal microsomes (HIM). Described as above. In kind it is in vitro ADME. The following applies: HIM, 1 mg·mL^−1; 4-HPR 0-2000 µM, 3 h. In a few lines: as §1
The subject of data set [5] is human liver microsomes (HLM). The data set can be described thus: Formation of 4-MPR from 4-HPR by HLM with SAM. In kind it is in vitro ADME. As to conditions: HLM 0.5 mg·mL^−1, 0–100 µM 4-HPR, 0.2 mM SAM, 3 h.
The target of a further data set is T2, UGT 1A3 (Homo sapiens, UniProt P35503).
T2 sequence (P35503 29-534): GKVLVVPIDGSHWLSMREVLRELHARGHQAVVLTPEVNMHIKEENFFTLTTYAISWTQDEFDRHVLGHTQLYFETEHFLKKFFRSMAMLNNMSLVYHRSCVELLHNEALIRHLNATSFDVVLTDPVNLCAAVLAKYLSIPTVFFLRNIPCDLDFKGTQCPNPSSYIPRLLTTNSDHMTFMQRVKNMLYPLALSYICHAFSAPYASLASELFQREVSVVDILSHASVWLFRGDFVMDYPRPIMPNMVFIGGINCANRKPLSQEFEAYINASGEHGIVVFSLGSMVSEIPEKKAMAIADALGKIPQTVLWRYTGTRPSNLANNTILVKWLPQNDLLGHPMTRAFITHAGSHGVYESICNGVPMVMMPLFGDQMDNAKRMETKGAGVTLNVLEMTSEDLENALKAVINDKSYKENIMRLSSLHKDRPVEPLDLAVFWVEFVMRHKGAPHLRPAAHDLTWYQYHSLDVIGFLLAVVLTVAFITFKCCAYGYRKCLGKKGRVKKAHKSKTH
The data set can be described thus: Glucuronidation of 4-HPR by UGT 1A3 supersomes. Type of data set: in vitro ADME. As to conditions: UGT 1A3, 1 mg·mL^−1; 4-HPR 0-2000 µM, 3 h.

The target in another data set is T3, UGT 1A1 (Homo sapiens, UniProt P22309).
T3 sequence (P22309 26-533): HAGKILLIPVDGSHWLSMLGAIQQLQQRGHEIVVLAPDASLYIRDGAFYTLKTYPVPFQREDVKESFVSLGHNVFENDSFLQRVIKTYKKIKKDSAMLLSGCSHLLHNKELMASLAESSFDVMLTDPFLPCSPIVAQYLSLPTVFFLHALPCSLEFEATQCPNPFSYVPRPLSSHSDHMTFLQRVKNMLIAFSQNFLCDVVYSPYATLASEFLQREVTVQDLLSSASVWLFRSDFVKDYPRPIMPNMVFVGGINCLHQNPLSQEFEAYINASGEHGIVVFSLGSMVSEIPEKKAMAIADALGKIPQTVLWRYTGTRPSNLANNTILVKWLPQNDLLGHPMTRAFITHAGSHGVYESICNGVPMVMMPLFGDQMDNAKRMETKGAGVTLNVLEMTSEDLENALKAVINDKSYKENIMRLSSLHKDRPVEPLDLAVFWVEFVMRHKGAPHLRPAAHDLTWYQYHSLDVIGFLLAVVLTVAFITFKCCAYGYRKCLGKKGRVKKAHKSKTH
The data set can be described thus: Glucuronidation of 4-HPR by UGT 1A1 supersomes. As to conditions: UGT 1A1, 1 mg·mL^−1; 4-HPR 0-2000 µM, 3 h. Type of data set: in vitro ADME.

For data set [6] the following is noted: mouse model; ref Maurer et al., 2007; cited from earlier work.
In data set [7] the test system is human liver microsomes (HLM). The data set can be described thus: Oxidative metabolism of 4-HPR by human liver microsomes. Type of data set: in vitro ADME. As to conditions: 4-HPR 0-20 µM, 3 h, HPLC, mean ± SD, n≥3. In a few lines: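 Termination is with ice-cold acetonitrile, then centrifugation at 10 000× g. The 4′-hydroxy and 4′-oxo metabolites are resolved by reversed-phase HPLC with photodiode-array detection. Vmax is derived from formation rates; mean ± SD, n ≥ 3.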

For a further data set, the system named is individual human CYPs. Type of data set: in vitro ADME. The following applies: CYPs 3A4, 3A5 and 2C8 supersomes. In short, it runs like this:
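Reactions are stopped with acetonitrile and the 4′-hydroxy metabolite is measured by HPLC. With no authentic standard, Vmax is given in peak area units·min−1. Values are mean ± SD of at least three experiments.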

Regarding `CC1=C(/C=C/C(C)=C/C=C/C(C)=C/C(=O)Nc2ccc(O)cc2)C(C)(C)CCC1` [4-HPR, fenretinide], the Km at 3 h in data set [1] was 540 ± 69 µM; in data set [3], 1210 ± 202 µM. Also, the “Vmax, 4-HPR glucuronide formation” value was 679 ± 39 peak area U·min^−1 in data set [2]; 124 ± 6 peak area U·min^−1 on UGT 1A6; 418 ± 38 peak area U·min^−1 in data set [4]; 317 ± 18 peak area U·min^−1 at UGT 1A3; 577 ± 34 peak area U·min^−1 at UGT 1A1. Also, the “Vmax, 4-HPR glucuronide formation, per pmol UGT” value on UGT 1A6 was 0.02 peak area U·min^−1·pmol^−1 UGT and 0.02 ± 0.001 peak area U·min^−1·pmol^−1 UGT; at UGT 1A3, 2.11 peak area U·min^−1·pmol^−1 UGT and 2.11 ± 0.12 peak area U·min^−1·pmol^−1 UGT; at UGT 1A1 it was 0.62 peak area U·min^−1·pmol^−1 UGT and 0.62 ± 0.04 peak area U·min^−1·pmol^−1 UGT. Moreover, the “Vmax, 4-MPR formation” value in data set [5] (calculated) was 823 peak U·min^−1. In addition, the Km in [5] (read-out: Km, 4-MPR formation) is 236 µM. The “increase of plasma concentrations, lipid matrix vs oil-based capsules” value in data set [6] was “up to seven-fold”. In data set [7], the “Vmax, 4′-OH 4-HPR formation” value was 28 peak area U·min^−1 and 28 ± 6 peak area U·min^−1. Also, the “Vmax, 4′-oxo 4-HPR formation” value in data set [7] is 131 peak area U·min^−1 and 131 ± 14 peak area U·min^−1. Moreover, the “Vmax, 4′-OH 4-HPR production, range over supersomes expressing individual CYPs” value with individual human CYPs is recorded as 115–282 peak area U·min^−1.
